M1 PAM: human CHRM1 positive allosteric modulation | P11229 | CHO-K1 hM1, Fluo-8 calcium fluorescence, ACh EC20; 0% = ACh EC20, 100% = maximal ACh | activation, % at 3 µM | actives 0.088% (n = 360,000) | AID 588819; in the data active means activation above about 19%, passing the limit was not always enough
CHRM1 antagonist: human CHRM1 antagonism; actives 1.3% (n = 360,000); inhibition, % at 3 µM; CHO-K1 hM1, Fluo-8 calcium fluorescence, ACh EC80 antagonist; P11229;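 active means percent inhibition above its own plate's cutoff, namely the mean of that plate's compound wells plus 3 SD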;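 further: peak over basal fluorescence ratio during 140 s after agonist addition; 0% = ACh EC80 plus DMSO and 100% = DMSO alone without agonist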
CHRM1 agonist: human M1 muscarinic receptor agonism; P11229; actives 0.33% (n = 360,000); activation, % at 3 µM; CHO-K1 hM1, Fluo-8 calcium fluorescence, agonist mode; 0% DMSO, 100% acetylcholine EC100; AID 588814;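 active means activation above the run's mean compound activation plus 3 SD, cut at about 16% in these data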;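 further: peak over basal fluorescence ratio within a 140 s kinetic read after compound addition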
TAAR1 antagonist: human TAAR1 antagonism. Q96RJ0. actives 1.5% (n = 360,000). inhibition, % at 3 µM. CHO RD-HGA16 TAAR1, Fluo-8 calcium fluorescence, antagonist;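 active means inhibition above a per-plate cutoff, the mean inhibition of test compounds on that plate plus 3 SD, cut at about 49% in these data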;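 further: 0% = DMSO plus EC80 beta-PEA response and 100% = DMSO alone without agonist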
Target sequence (Q96RJ0 whole entry, looked up): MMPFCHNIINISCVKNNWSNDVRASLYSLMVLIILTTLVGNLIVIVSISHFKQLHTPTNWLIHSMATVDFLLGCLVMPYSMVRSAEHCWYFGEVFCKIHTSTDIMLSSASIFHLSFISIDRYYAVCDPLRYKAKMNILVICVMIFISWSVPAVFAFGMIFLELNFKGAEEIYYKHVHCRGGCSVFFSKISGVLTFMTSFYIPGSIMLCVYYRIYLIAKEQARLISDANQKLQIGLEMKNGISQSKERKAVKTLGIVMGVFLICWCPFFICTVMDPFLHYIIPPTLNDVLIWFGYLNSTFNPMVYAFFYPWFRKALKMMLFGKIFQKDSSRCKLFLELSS
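Assay system: RD-HGA16 CHO cells with stable hTAAR1 and Gα16 / Reagent: EC80 β-phenethylamine stimulus / Doses: 3 µM, single point / Timing: dye loading 75 min at 37 °C, then 30 min room temperature / Measured by: Fluo-8 intracellular calcium dye fluorescence, real-time kinetic reads / Controls: vehicle wells and EC80 agonist wells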
m5-HT2A agonist: activates the mouse 5-HT2A serotonin receptor | P35363 | CHO-K1 mHTR2A beta-arrestin complementation, luminescence; percent of 30 µM serotonin response | actives 0.66% (n = 360,000) | activation, % at 7.6 µM;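 active means activation above a run cutoff, the mean activation of all tested compounds plus 3 SD, cut at about 14% in these data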;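 further: 0% = plate median of compound wells and 100% = 30 µM serotonin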
TAAR1 ag: agonists of human TAAR1 | activation, % at 3 µM | CHO RD-HGA16 TAAR1, Fluo-8 calcium fluorescence; vehicle wells 0%, saturating PEA agonist 100% | actives 0.99% (n = 360,000);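 active means activation above the mean activation of all test compounds in the run plus 3 SD, cut at about 38% in these data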
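Benchmarks: low control DMSO, high control PEA (EC100); System: CHO RD-HGA16 cells carrying human TAAR1 plus Gα16; Detection: Fluo-8 fluorescence, 5 s baseline then 140 s kinetic read; Schedule: 17-24 h plating, Fluo-8 75 min 37 °C, 30 min RT; Read-out basis: % activation from peak over basal fluorescence ratio, DMSO-to-PEA scaled.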
TAAR1 ag confirm: human TAAR1 agonism, confirmed | shares compounds with TAAR1 ag | CHO RD-HGA16 TAAR1, Fluo-8 calcium fluorescence; scaled: DMSO 0%, maximal phenethylamine 100% | activation, % at 3 µM | actives 82% (n = 2,400);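 active means activation above a cutoff set at the run's mean compound activation plus 3 SD, cut at about 39% in these data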
Ga16 nonsel ag: nonselective agonist in parental cells, TAAR1 agonist counter-screen. shares compounds with TAAR1 ag. CHO-Ga16 parental, Fluo-8 calcium fluorescence; normalized to maximal ATP response, DMSO zero. actives 50% (n = 2,400). activation, % at 3 µM;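 active means activation above the run cutoff, the mean activation over all tested wells plus 3 SD, cut at about 12% in these data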;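 further: 0% = DMSO wells and 100% = maximal ATP response on the peak over basal ratio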
TAAR1 desens: counter-screen for human TAAR1 agonists: agonists that desensitize TAAR1 | shares compounds with TAAR1 ag | CHO RD-HGA16 hTAAR1, Fluo-8 calcium, beta-PEA response inhibition | inhibition, % at 3 µM | actives 46% (n = 2,400);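 active means inhibition above the run cutoff, the mean inhibition of all test compounds plus 3 SD, cut at about 49% in these data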;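 further: beta-PEA stimulus applied at its EC80; loss of beta-PEA calcium signal after compound pretreatment read as receptor desensitization; 0% = DMSO with beta-PEA at EC80 and 100% = DMSO alone without agonist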
Ga16 antag count: nonselective Ga16 antagonist in TAAR1 agonist counter-screen. shares compounds with TAAR1 ag. CHO-Ga16 ATP-induced calcium, Fluo-8 fluorescence. inhibition, % at 3 µM. actives 39% (n = 2,400). AID 651952;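 active means inhibition above the plate's mean compound inhibition plus 3 SD, computed per plate, cut at about 22% in these data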;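 further: 0% = EC80 ATP with DMSO and 100% = DMSO wells without ATP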
* hit, by the source's call; . = no result shown. Rows were chosen to be rich in hits. Some 3.9% of all compounds tested hit in one or more screens of this group.

SMILES | M1 PAM | CHRM1 antagonist | CHRM1 agonist | TAAR1 antagonist | m5-HT2A agonist | TAAR1 ag | TAAR1 ag confirm | Ga16 nonsel ag | TAAR1 desens | Ga16 antag count
CCn1c2c(n(C(C)=O)c1=O)C[C@@H](c1ccccc1)[C@@H](C)[C@@H](C(=O)N1CCCC1)C2 | . | . | . | -20 | . | 1 | . | . | . | .
O=C(COC(=O)c1cc2ccccc2cc1O)NCc1ccccc1 | -3 | -9 | 1 | 83* | 1 | 87* | 2 | 29* | 6 | 22*
O=c1cnnc(Nc2ccc(F)cc2)[nH]1 | 1 | 0 | -1 | 25 | 2 | 46* | 57* | 2 | 3 | 4
Cc1ccc(S(=O)(=O)N2CCOC2CNC(=O)C(=O)NCCc2ccccc2)cc1 (configuration not stated) | -1 | 0 | -1 | 37 | -4 | 58* | 82* | 1 | 41 | 15
CCC1(c2ccc(F)cc2)NC(=O)N(CC(=O)N2c3ccccc3CC2C)C1=O (configuration not stated) | -1 | 6 | 27* | 28 | -3 | 76* | 84* | 47* | 43 | 30*
COc1ccc(C(=O)NC(=S)NNC(=O)c2ccccc2C)cc1 | -22 | 19 | 85* | 92* | -10 | 170* | 143* | 105* | 98* | 75*
Cc1ccccc1C(=O)NNC(=O)C1CC(=O)N(c2ccc3c(c2)OCCO3)C1 (configuration not stated) | -1 | 8 | -6 | -9 | -5 | 2 | . | . | . | .
O=C1c2cccc3c(N4CCCCC4)ccc(c23)C(=O)N1c1cccc(O)c1 | -7 | 32* | 36* | 79* | 5 | 121* | 27 | 32* | 38 | 48*
CCc1c(-c2ccc(Br)cc2)ncn1CCc1ccccc1OC | . | . | . | 12 | . | 24 | . | . | . | .
CC(C)CNC(=S)N1CCC(C(=O)c2ccc3c(c2)OCCO3)CC1 | 6 | -8 | -1 | 12 | -5 | 3 | . | . | . | .
Cc1cccc(Nc2nc(NCc3ccco3)c3ccccc3n2)c1 | -10 | 10 | -10 | 31 | -9 | 70* | 50* | 4 | 48 | 28*
O=C(COc1ccc(F)cc1Br)N1CCc2ccccc21 | 2 | -11 | -5 | 83* | 1 | 76* | 1 | 3 | -7 | 1
Cc1cc(OCC(=O)NNC(=S)NC(=O)c2ccc(Br)o2)ccc1Cl | 1 | -3 | 12 | 66* | 5 | 121* | 98* | 73* | 75* | 56*
Cc1ccsc1C(=O)N1CCC1(C)C(=O)NS(=O)(=O)c1ccccc1 (configuration not stated) | 7 | -1 | -1 | -3 | 5 | 2 | . | . | . | .
O=C(C1CCCN1C(=O)c1cccs1)N1CCN(S(=O)(=O)c2ccc(F)cc2)CC1 (configuration not stated) | -9 | 10 | -3 | 0 | 2 | 1 | . | . | . | .
CC1(C)CC(=O)C2=C(C1)NC(=S)C(C#N)C21CCCCC1 (configuration not stated) | 4 | -7 | -5 | -30 | 0 | 2 | . | . | . | .
CC(=O)N1c2ccc(S(=O)(=O)N(C)CC(=O)NCc3ccc(C)cc3)cc2CC1C (configuration not stated) | 6 | -13 | -3 | -1 | 6 | 0 | . | . | . | .
CCOc1cc(/C=C2/C(=O)NN(c3cccc(Cl)c3)C2=O)ccc1O | 18 | -28 | 3 | -13 | 3 | 53* | 62* | 18* | 17 | 11
COC(=O)c1ccc(C(=O)N(C)C2CCCN(Cc3ccccc3F)C2)cc1 (configuration not stated) | 7 | -12 | -10 | -15 | 0 | 2 | . | . | . | .
O=c1oc2ccccc2c(N2CCC(c3ccccc3)CC2)c1[N+](=O)[O-] | 3 | -11 | 0 | -11 | 0 | 7 | . | . | . | .
CCC1(c2ccc(F)cc2)NC(=O)N(CC(=O)c2cc(C)n(C3CC3)c2C)C1=O (configuration not stated) | 1 | 7 | 30* | 58* | 1 | 103* | 98* | 51* | 52* | 32*
C[C@@H]1CN([C@@H](C)CO)C(=O)c2cc(N(C)C)ccc2O[C@@H](C)CCCCO[C@@H]1CN(C)Cc1ccc2c(c1)OCO2 | 5 | -20 | -9 | -18 | 3 | -2 | . | . | . | .
C/C(NCCc1ccc(O)cc1)=C1/CCOC1=O | 6 | -9 | 0 | 83* | -3 | 83* | 91* | 3 | 69* | -6
O=C1c2cccc3c(O)ccc(c23)C(=O)N1Cc1ccco1 | -23 | 30* | 68* | 39 | 4 | 132* | 158* | 188* | 74* | 80*
O=C(Cc1ccc(-n2cccc2)cc1)NCc1ccccc1Cl | 13 | -5 | -6 | 50* | 1 | 77* | 1 | 0 | -4 | -1
SMILES | M1 PAM | CHRM1 antagonist | CHRM1 agonist | TAAR1 antagonist | m5-HT2A agonist | TAAR1 ag | TAAR1 ag confirm | Ga16 nonsel ag | TAAR1 desens | Ga16 antag count
COc1ccc(NC(=O)N[C@@H](Cc2ccccc2)C(=O)NN)cc1 | 9 | -15 | -3 | -20 | 1 | -1 | . | . | . | .
Cn1ncc2c(N3CCN(c4ccc(Cl)c(Cl)c4)CC3)ncnc21 | 2 | 2 | -3 | -12 | 7 | 4 | . | . | . | .
CNc1nc(NC#N)nc(SC)n1 | 1 | 2 | -3 | -4 | 2 | 1 | . | . | . | .
CCN(CC)CCCC(C)NC(=O)c1ccc(C(F)(F)F)cc1 (configuration not stated) | 6 | -3 | -14 | 9 | 6 | 3 | . | . | . | .
O=C(Cc1n[nH]c(=O)[nH]c1=O)N/N=C/c1cccc(Cl)c1 | 3 | -4 | -3 | 8 | 2 | 29 | . | . | . | .
CCOc1ccc(NS(=O)(=O)c2cccc(C(=O)N3CCN(C/C=C/c4ccccc4)CC3)c2)cc1 | -9 | 16 | -2 | 33 | -6 | 10 | . | . | . | .
O=C(CSc1nc(=O)n2ccccc2n1)N1CCC(Cc2ccccc2)CC1 | -2 | 2 | 2 | 10 | -19 | 7 | . | . | . | .
Cc1ccc(OCCN2CCC2(C)C(=O)Nc2ccc3c(c2)OCCO3)cc1 (configuration not stated) | 6 | -7 | -1 | -21 | -2 | 5 | . | . | . | .
C=C(C)Cn1c(N2CCC(Cc3ccccc3)CC2)nc2c1c(=O)[nH]c(=O)n2C | 9 | -4 | 2 | 18 | 3 | 17 | . | . | . | .

Screening results from PubChem BioAssay.
